Hits are enriched below; roughly 1.9% of the tested compounds scored in any of these assays.
Insulin prom up: MIN6 insulin promoter up-regulation; MIN6 insulin promoter-GFP reporter, high-content imaging; active compounds read high; hit rate 0.3% among 190,000; z-score at 5 µM; AID 1625;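 active = z-score above 3 at 5 µM with at least 500 cells counted in the well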
MT stabilizer: stabilizes microtubules in HeLa cells; HeLa tubulin immunostaining HCS, 24 h; share of cells brighter than vehicle mean+2SD; % tubulin-high responders, % at 10 µM; hit rate 0.83% among 200,000;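 active = plate Z-score above 3 for both tubulin-high and condensed-nucleus cell shares, with cell loss under 80%, at 10 µM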;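 note: anti alpha tubulin signal scored within the nucleus-defined area of each cell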
b-catenin transl: beta-catenin nuclear translocation modulation; HeLa beta-catenin nuclear translocation, immunofluorescence imaging; nuclear translocation activity, % at 5 µM; hit rate 0.3% among 190,000; AID 1665;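 active = nuclear translocation activity above 50% at 5 µM, with a well cell count of 50 or more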;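 note: per-cell ratio of nuclear to cytoplasmic median beta-catenin stain intensity; plate controls were DMSO negative control for no effect and GSK-3 inhibitor IX positive control for full effect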
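Test system: human HeLa cells, native beta-catenin. Compound dosing: 5 µM primary single dose, 0.1% DMSO, 0.02–20 µM confirmation series. Incubation: compound exposure 24 h at 37°C. Detection: beta-catenin immunostaining with DAPI counterstain, 20x imaging, 6 fields/well. Read-out basis: Nuclear/cytoplasmic beta-catenin signal ratio, % activation.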
Autophagy HCS: alters autophagy in cells | MEF GFP-LC3 puncta imaging; test concentration mostly 10 µM | calls only at 10 µM (by protocol) | hit rate 0.98% among 190,000 | AID 463193;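 active = percentage of spot-positive cells more than 3 SD above its plate mean, without a fluorescence outlier flag or 80% toxicity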;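 note: spot-positive cell cutoff set from DMSO-treated cells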
The depositor's hits bear a star; i = inactive; . = no result shown; + = active, no number.

SMILES	Insulin prom up	MT stabilizer	b-catenin transl	Autophagy HCS
O=C(Cc1cccs1)N1CCN=C1SCc1ccccc1F	-0.74	2	3	+
CC(C)OCCCN1C(=O)c2[nH]nc(-c3ccccc3O)c2C1c1cccc(Cl)c1 (stereo not drawn)	0.05	16	-8	i
COc1ccccc1/C=C/C1(C(=O)NC2CCCC2)CC(=O)N1c1ccc(F)cc1 (stereo not drawn)	.	20*	0	i
CCOC(=O)c1nn(-c2cccc(OC)c2)c2nc(Nc3ccccc3)cc(=O)n12	0.55	2	.	+
CCCCN(CCCC)Cc1ccc(C(=O)NNC(=O)Nc2ccccc2)o1	-1.4	1	0	+
CCc1cccc(CC)c1N(COC)C(=O)Cn1nnc2ccccc21	-0.86	3	-7	i
O=[N+]([O-])c1ccc(N/N=C/c2cn(Cc3ccc(F)cc3)c3ccccc23)nc1	.	5	0	+
O=C(/C=C/c1cccc([N+](=O)[O-])c1)NC(=S)Nc1ccccc1C(=O)O	-0.82	3	-1	i
COc1ccc(C2CC(c3ccc4ccccc4c3)=NN2C(=O)CN2CCC(C(N)=O)CC2)cc1 (stereo not drawn)	0.42	6	1	i
CCc1ccc(/C=N/NC(=O)c2cc(-c3ccncc3)nc3ccccc23)s1	0.45	9	66*	i
Cc1ccc(-c2ccc(SCC(=O)c3ccccc3)nn2)cc1	-0.33	5	-1	i
COc1cccc(C2=NOC(C(=O)NCc3ccc(F)cc3)C2)c1 (stereo not drawn)	0.44	6	6	i
Cc1nc2sc3c(c2c(=O)[nH]1)CCCCC3	0.54	.	1	.
COc1cccc(-n2c(SCC(=O)Nc3cc(C)on3)nc3ccccc3c2=O)c1	0.13	2	1	i
CC(=O)O[C@@]12CO[C@@H]1C[C@H](O)[C@@]1(C)C(=O)[C@H](O)C3=C(C)[C@@H](OC(=O)[C@H](O)[C@@H](NC(=O)OC(C)(C)C)c4ccccc4)C[C@](O)([C@@H](OC(=O)c4ccccc4)[C@H]21)C3(C)C	-0.38	.	77*	.
O=c1c2ccc([N+](=O)[O-])cc2ncn1CCOc1cccc(Br)c1	0.51	6	-2	+
Clc1cccc(-c2cc3nc4c(c(NCc5ccco5)n3n2)CCCC4)c1	-1.8	2	3	i
CCC1=Nc2cc(C(=O)O)ccc2Sc2ccccc21	-0.03	2	-2	i
CCOC(=O)N1CCN(/C=C(\C#N)c2nc3ccccc3s2)CC1	.	4	-5	+
CCCCOc1ccc(CN(C)c2ncnc(N)n2)cc1	.	23*	27	i
Cc1ccc(S(=O)(=O)Nc2ccc(C(=O)OCC(=O)N(CCC#N)c3ccccc3)cc2)cc1C	.	4	-1	i
CCCCn1c(=O)[nH]c2nc3cc(N)ccc3nc2c1=O	4.8*	2	0	i
O=C(NC1CCCCCC1)c1c2c(nc3ccccc13)CCN(Cc1ccccc1)C2	-0.6	3	-3	i
COc1ccc(/C=N/NC(=O)c2ccc(N(C)S(=O)(=O)c3ccccc3)cc2)cc1OC	0.11	3	1	i
Cc1[nH]c2ccccc2c1/C=N/Nc1ccc([N+](=O)[O-])cc1	.	5	0	+
SMILES	Insulin prom up	MT stabilizer	b-catenin transl	Autophagy HCS
CCOC(=O)C1(Cc2ccccc2Cl)CCN(C(=O)CN2CCOC2=O)CC1	1.1	7	0	i
Cc1ccc(OC(=O)c2sc(Cl)nc2C)cc1C	0.25	2	-3	i
Cc1nc(NCc2ccco2)c2c3c(sc2n1)CCC3	0.69	4	1	i
Cc1noc(C)c1COC(=O)c1cccnc1Cl	-0.21	3	5	i
Fc1ccc(NC(=S)NC23CN4CN(CN(C4)C2)C3)cc1	0.73	2	2	i
CCCCNc1c2c3c(cccc3n(C)c1=O)C(=O)c1ccccc1-2	.	27*	2	i
CNC(=O)c1ccc(-c2sc3nc(N4CCOCC4)c4c(c3c2N)CC(C)(C)OC4)o1	3.2*	3	0	i
Cc1ccc(NC(=O)CSc2nnc(C3CC3)n2N)cc1S(=O)(=O)N1CCOCC1	-0.31	2	-2	i
C(=C\c1ccccc1)/CSc1nnc(-c2ccccc2)n1Cc1ccco1	-0.65	23*	141*	i
O=C(COc1ccccc1)N(CCc1ccccc1)c1nc(-c2ccc(F)cc2)cs1	-0.5	2	-3	i
COc1ccc(C(NC(=O)c2c(F)c(F)c(F)c(F)c2F)c2ccccc2)cc1 (stereo not drawn)	-3	5	-2	i
CC1c2nc3ccccc3n2C(CC(=O)NC2CC2)C(=O)N1Cc1ccccc1 (stereo not drawn)	0.33	1	1	i
COc1ccc(OC)c(Nc2nc(-c3cccc([N+](=O)[O-])c3)nc3ccccc23)c1	0.01	1	-1	+
COc1cc(S(=O)(=O)Nc2cccnc2)ccc1F	-0.2	5	20	i
CC(=O)OCCSc1c(-c2ccccc2)c2cc(Cl)ccc2[nH]c1=O	-0.12	7	3	i
COc1ccc(NC(=S)NCCN2CCOCC2)cc1	-0.32	2	3	i
CSc1nc2sc3c(c2c(=O)[nH]1)CCC(C)C3 (stereo not drawn)	.	2	3	i
Cc1c(C(=O)C(=O)N2CC=C(c3ccccc3)CC2)c2ccccc2n1C	0.38	15	62*	i
COc1ccc(N(C)C(=O)c2ccc3nc(-c4ccccc4)c(-c4ccccc4)nc3c2)cc1	-0.23	25*	-1	i
COc1ccc(N2C(=O)CC(NCc3ccc(F)cc3)C2=O)cc1 (stereo not drawn)	.	4	0	+
COc1cc(CNC2CCCCCC2)cc(OC)c1	0.09	1	.	i
Cc1cc(C)nc(SCSc2nc(C)cc(C)n2)n1	4.5*	3	-1	i
O=C(NC(=S)Nc1ccc2oc(-c3cccnc3)nc2c1)c1cccc(Cl)c1	-0.3	11	2	i
CSc1nc(N)nc(SCC(=O)c2ccccc2)c1C#N	-0.83	2	0	+
COCCNC(=O)CCC(=O)NNc1nc2ccccc2c2nc(-c3ccccc3)nn12	-0.45	5	0	i
SMILES	Insulin prom up	MT stabilizer	b-catenin transl	Autophagy HCS
CCOc1ccc(-c2nc(N)ncc2Oc2cccc(OC)c2)c(O)c1	0.03	8.2*	.	i
COc1cccc(C2C=C(c3ccc(OC)cc3OC)Nc3nnnn32)c1 (stereo not drawn)	.	30*	.	i
C1=C(c2ccccc2)Nc2nnnn2C1	3.1*	2	0	i
Nc1ccc(N2CCN(c3ccc(Cl)c(Cl)c3)CC2)cc1	-0.01	5	2	+
CCCCNC(=S)NC(=O)c1ccc(Cl)cc1Cl	3.1*	3	2	i
Cc1c2ccccc2nc2c(F)c(NCCO)c(F)c(F)c12	1.6	9	3	i
Cc1cc(Cl)ccc1NC(=S)NCC(C)C	-0.42	4	-1	i
CC(C)c1cccc(OCCCCN(C)C)c1	.	1	-1	i
CC(C)c1ccccc1NC(=O)COC(=O)c1c2c(nc3ccccc13)CCN(Cc1ccccc1)C2	-1.3	2	.	+
COc1cccc(NC(=O)CSc2nc3ccccc3c(=O)n2Cc2cccs2)c1	.	2	-1	+
O=C(CNCC1CCCO1)Nc1ccc([N+](=O)[O-])cc1C(=O)Nc1ccccc1F (stereo not drawn)	-1.4	0	-2	i

Screens (PubChem)
